Substitutions are numbered along the chain they refer to. “And” between values parts separate entries of the source, which are not always exact repeats. Identical values can stand only once. Like-named read-outs stand apart in the source and are kept apart here.
Legend:
[1] = target: T1, SHP-2 (Homo sapiens, UniProt Q06124); assay: PTP assay, SHP-2; format: biochemical; conditions: catalytic domain; 100 mM HEPES pH 7.4; monitored at 282 nm
T1 sequence (Q06124 199-593): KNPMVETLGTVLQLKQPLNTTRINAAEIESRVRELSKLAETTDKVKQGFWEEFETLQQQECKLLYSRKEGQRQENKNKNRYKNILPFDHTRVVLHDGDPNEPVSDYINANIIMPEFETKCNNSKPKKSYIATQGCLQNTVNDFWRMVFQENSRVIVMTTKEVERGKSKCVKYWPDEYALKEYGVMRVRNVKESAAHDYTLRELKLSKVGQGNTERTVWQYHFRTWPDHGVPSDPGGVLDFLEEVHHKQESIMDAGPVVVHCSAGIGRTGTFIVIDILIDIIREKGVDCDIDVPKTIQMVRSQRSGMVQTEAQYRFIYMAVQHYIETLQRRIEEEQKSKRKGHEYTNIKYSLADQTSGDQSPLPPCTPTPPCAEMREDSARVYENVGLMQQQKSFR
Method in brief: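 His-tagged catalytic domains were made in E. coli: PTPD2 aa 876–1187 and PTPRC aa 620–1236 with N-terminal tags, PTPD1 aa 875–1174 and SHP-2 aa 199–593 with C-terminal tags. Enzyme was added at 0.5–20000 nM final. A282 (Δε 1102 M−1 cm−1) was followed. Constants came from Michaelis–Menten fits of initial rates (<60 s), or from fits of progress curves run to substrate depletion.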

[2] = target: T2, R47E PTP1B (Homo sapiens, UniProt P18031, R47E); assay: PTP assay, R47E PTP1B; format: biochemical
T2 sequence (P18031 1-321 R47E): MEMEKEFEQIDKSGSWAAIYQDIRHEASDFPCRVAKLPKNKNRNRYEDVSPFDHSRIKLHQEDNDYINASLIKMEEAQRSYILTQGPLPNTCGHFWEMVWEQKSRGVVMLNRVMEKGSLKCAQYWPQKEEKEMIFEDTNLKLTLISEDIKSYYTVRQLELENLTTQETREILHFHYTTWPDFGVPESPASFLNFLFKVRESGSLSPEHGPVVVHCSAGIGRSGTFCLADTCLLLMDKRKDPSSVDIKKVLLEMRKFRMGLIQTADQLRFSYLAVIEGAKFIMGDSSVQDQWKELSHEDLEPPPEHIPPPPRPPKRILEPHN
Method in brief: (§1)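 E. coli-expressed catalytic domains were used: wild-type, R24M or R47E PTP1B (aa 1–321), and SHP-1 (aa 205–595). Reactions started with PTP (0.5–20000 nM final) and dephosphorylation was monitored continuously at 282 nm. kcat, KM and kcat/KM came from initial-rate fits (Michaelis–Menten, or V = kcat[E][S]/KM when KM >> [S]) or from fits of progress curves.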

[3] = target: T3, R24M PTP1B (Homo sapiens, UniProt P18031, R24M); assay: PTP assay, R24M PTP1B; format: biochemical
T3 sequence (P18031 1-321 R24M): T2 sequence (P18031 1-321 R47E) with R24M, E47R
Method in brief: as §1

[4] = target: SHP-1 (Homo sapiens, UniProt P29350); conditions: catalytic domain; cited from earlier work
[5] = target: T1, SHP-2; conditions: catalytic domain; cited from earlier work

Sequence of SHP-1 (P29350 205-595): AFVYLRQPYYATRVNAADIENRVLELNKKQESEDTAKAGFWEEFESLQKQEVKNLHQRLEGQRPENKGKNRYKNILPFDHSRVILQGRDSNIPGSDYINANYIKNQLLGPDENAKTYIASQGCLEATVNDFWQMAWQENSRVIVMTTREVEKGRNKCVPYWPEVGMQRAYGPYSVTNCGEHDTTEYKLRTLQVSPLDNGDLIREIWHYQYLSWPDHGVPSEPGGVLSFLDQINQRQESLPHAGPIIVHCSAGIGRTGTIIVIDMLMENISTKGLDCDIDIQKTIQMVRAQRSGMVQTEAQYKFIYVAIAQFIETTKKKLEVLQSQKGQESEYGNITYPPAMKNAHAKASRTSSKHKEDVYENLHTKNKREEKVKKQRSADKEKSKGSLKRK

Ac-YRKRFpYRYKF-NH2
kcat/KM x10^6 [1]: 0.00015 x10^6 M^−1 s^−1

Ac-SASASpYSASA-NH2
Km ([2]; R47E PTP1B aa 1–321, pH 7.4): 12 ± 1 µM | kcat ([2]; R47E PTP1B aa 1–321, pH 7.4): 35 ± 1 s⁻¹ | kcat/KM x 10^7 ([2]; R47E PTP1B aa 1–321, pH 7.4): 0.29 x 10^7 M^−1 s^−1 | WT/R47E ([2]; ratio of kcat/KM, WT over R47E PTP1B (fold decrease by the mutation)): 0.79 | Km ([3]; R24M PTP1B aa 1–321, pH 7.4): 14 ± 0.6 µM | kcat ([3]; R24M PTP1B aa 1–321, pH 7.4): 42 ± 2 s⁻¹ | kcat/KM x 10^7 ([3]; R24M PTP1B aa 1–321, pH 7.4): 0.30 x 10^7 M^−1 s^−1 | WT/R24M ([3]; ratio of kcat/KM, WT over R24M PTP1B (fold reduction by the mutation)): 0.77 | Km [4]: 1990 µM and 2000 µM | kcat [4]: 26 ± 4 s^−1 and 26 ± 4 ^c s^−1 | kcat/KM x10^6 [4]: 0.013 x10^6 M^−1 s^−1 | Km [5]: 2300 ± 400 µM | kcat [5]: 42 ± 5 s^−1 and 42 ± 5 ^c s^−1 | kcat/KM x10^6 [5]: 0.018 x10^6 M^−1 s^−1 and 0.018 ^c x10^6 M^−1 s^−1

— article PMC3954597 (Biochemistry, 2014)
